Laboratory results published in PubChem BioAssay AID2770 (The Scripps Research Institute Molecular Screening Center, 2010).
Calls of active or inactive are those of the source. The rule behind the calls is not given here.

Assays:
Test in all cases: agonist activity on off-target TRP channel panel – cell-based, Fura-2 calcium ratio, transfected HEK293, SAR round 1, selectivity assay for TRPML3 agonist project, profiling panel (AID 2770)
[1] = tested on: hTRPA1; settings: HEK293 transfected TRP channels
Method in brief: (§1)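 Material: transfected or mock-transfected HEK293 cells carrying assorted TRP channels / Input: 20-30 cells imaged per experiment / Compound dosing: single 10 µM test compound dose applied by perfusion / Schedule: compound perfusion 20-25 h post-transfection, then 2 min calcium imaging / Detection: ratiometric fluorescence imaging with 4 µM fura-2-AM calcium dye / Repeats: n ≥3 independent experiments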

[2] = target: Ion channel NompC (Danio rerio) (UniProt Q7T1G6); settings: HEK293 transfected TRP channels, drTRPN1
Method in brief: as §1

[3] = target: Mucolipin-1 (Homo sapiens) (UniProt Q9GZU1); settings: HEK293 transfected TRP channels
Sequence of Mucolipin-1 (Homo sapiens) (Q9GZU1 whole entry, looked up): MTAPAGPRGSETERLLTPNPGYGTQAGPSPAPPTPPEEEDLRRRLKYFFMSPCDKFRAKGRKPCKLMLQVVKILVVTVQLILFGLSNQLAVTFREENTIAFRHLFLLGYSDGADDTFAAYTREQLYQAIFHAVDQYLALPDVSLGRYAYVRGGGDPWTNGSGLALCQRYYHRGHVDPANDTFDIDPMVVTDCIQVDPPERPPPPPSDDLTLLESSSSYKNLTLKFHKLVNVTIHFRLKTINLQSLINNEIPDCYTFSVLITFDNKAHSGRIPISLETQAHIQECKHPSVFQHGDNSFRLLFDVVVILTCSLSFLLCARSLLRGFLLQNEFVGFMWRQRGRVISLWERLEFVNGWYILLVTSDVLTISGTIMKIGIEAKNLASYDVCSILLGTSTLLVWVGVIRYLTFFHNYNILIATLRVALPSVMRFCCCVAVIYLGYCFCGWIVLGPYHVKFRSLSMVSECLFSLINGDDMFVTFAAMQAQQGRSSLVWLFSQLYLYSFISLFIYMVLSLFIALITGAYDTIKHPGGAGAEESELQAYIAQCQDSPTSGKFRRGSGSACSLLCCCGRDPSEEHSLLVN
Method in brief: as §1

[4] = tested on: mTRPV2; settings: HEK293 transfected TRP channels
Method in brief: as §1

[5] = tested on: HEK cells; settings: HEK293 transfected TRP channels, at 10 µM, stronger effect = higher value
Method in brief: as §1

[6] = tested on: hTRPM2; settings: HEK293 transfected TRP channels
Method in brief: as §1

[7] = tested on: hTRPC3; settings: HEK293 transfected TRP channels
Method in brief: as §1

[8] = tested on: mTRPML2 (mucolipin 2); settings: HEK293 transfected TRP channels
Method in brief: as §1

[9] = hTRPML1 (NC) plasma membrane variant

Measured: Fura-2 340/380 ratio change

CC1CCN(S(=O)(=O)c2ccc(C(C)C)cc2)CC1
inactive: [1] inactive; selective for TRPML3 | [2] inactive; selective for TRPML3 | [3]; hTRPML1 inactive; selective for TRPML3 | [3]; [9] inactive; selective for TRPML3 | [4] inactive; selective for TRPML3 | [5] -0.008 | [6] inactive; selective for TRPML3 | [7] inactive; selective for TRPML3 | [8] inactive; selective for TRPML3

CCOc1ccc(S(=O)(=O)N2CCCCCC2)c2ccccc12
inactive: [1] inactive; selective for TRPML3 | [2] inactive; selective for TRPML3 | [3]; hTRPML1 inactive; selective for TRPML3 | [3]; [9] inactive; selective for TRPML3 | [4] inactive; selective for TRPML3 | [5] -0.011 | [6] inactive; selective for TRPML3 | [7] inactive; selective for TRPML3 | [8] inactive; selective for TRPML3

Cc1ccc(S(=O)(=O)n2nccc2-c2c(-c3ccc(Cl)cc3)noc2C)cc1
inactive: [1] inactive; selective for TRPML3 | [2] inactive; selective for TRPML3 | [3]; hTRPML1 inactive; selective for TRPML3 | [3]; [9] inactive; selective for TRPML3 | [4] inactive; selective for TRPML3 | [5] -0.005 | [6] inactive; selective for TRPML3 | [7] inactive; selective for TRPML3 | [8] inactive; selective for TRPML3
